What was measured:
Homo sapiens = species: Homo sapiens; assay: Selectivity ratio of Ki for human recombinant adenosine 2a receptor to Ki for human recombinant adenosine A3 receptor
[1] = biological target: Adenosine receptors; A1 & A3 (Homo sapiens) (UniProt P30542+P0DMS8); assay: Selectivity ratio of Ki for human recombinant adenosine A1 receptor to Ki for human recombinant adenosine A3 receptor
Adenosine receptor A1 = biological target: T1, Adenosine receptor A1 (Homo sapiens, UniProt P30542); assay: Displacement of [3H]CCPA from human recombinant adenosine A1 receptor expressed in CHO cells after 3 hrs; assay type: cell-based
T1 sequence (P30542 whole entry): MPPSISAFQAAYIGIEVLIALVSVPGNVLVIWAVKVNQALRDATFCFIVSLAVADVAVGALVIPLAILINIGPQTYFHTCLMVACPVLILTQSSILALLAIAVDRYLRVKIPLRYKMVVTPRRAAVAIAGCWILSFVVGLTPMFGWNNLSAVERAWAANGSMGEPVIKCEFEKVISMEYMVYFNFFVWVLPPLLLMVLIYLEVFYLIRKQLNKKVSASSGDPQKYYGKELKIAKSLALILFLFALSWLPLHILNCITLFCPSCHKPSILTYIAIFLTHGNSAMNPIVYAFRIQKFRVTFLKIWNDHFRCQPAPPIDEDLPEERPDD
In short: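 CHO membranes (two-step spin, stored -80 °C), 20 μg protein, incubated 3 h at 25 °C in 200 μL 50 mM Tris/HCl pH 7.4 with 1 nM [3H]CCPA, 0.2 U/mL adenosine deaminase and a range of test concentrations. Nonspecific binding with 1 mM theophylline. Filtration and scintillation counting. Ki by Cheng-Prusoff; n = 3-6, geometric means, 95% CI.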

Adenosine receptor A2b = biological target: T2, Adenosine receptor A2b (Homo sapiens, UniProt P29275); assay: Antagonist activity human recombinant adenosine 2B receptor expressed in CHO cells assessed as inhibition of NECA-stimulated adenylyl cyclase activity; assay type: functional, cell-based
T2 sequence (P29275 whole entry): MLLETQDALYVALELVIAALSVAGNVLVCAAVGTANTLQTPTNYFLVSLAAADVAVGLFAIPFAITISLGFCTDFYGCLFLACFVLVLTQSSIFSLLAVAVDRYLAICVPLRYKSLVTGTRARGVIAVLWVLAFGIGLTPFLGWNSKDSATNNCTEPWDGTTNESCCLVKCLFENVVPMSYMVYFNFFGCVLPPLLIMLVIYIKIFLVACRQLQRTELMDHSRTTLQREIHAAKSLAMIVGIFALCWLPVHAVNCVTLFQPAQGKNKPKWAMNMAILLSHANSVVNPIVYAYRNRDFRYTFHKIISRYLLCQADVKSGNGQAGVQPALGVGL
In short: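 Membranes from hA2B-expressing CHO cells, single 54,000g 30-min spin, resuspended in 50 mM Tris/HCl pH 7.4 and used at once. Incubated 20 min with about 150,000 cpm [α-32P]ATP, no EGTA or NaCl. IC50 from concentration-dependent inhibition of NECA-stimulated adenylyl cyclase, converted to Ki; n = 3-6, geometric means with 95% confidence limits.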

Adenosine receptor A2a = Adenosine receptor A2a (Homo sapiens, UniProt P29274); assay: Displacement of [3H]NECA from human recombinant adenosine 2A receptor expressed in CHO cells after 3 hrs; assay type: cell-based
Adenosine receptor A2a, sequence (P29274 whole entry): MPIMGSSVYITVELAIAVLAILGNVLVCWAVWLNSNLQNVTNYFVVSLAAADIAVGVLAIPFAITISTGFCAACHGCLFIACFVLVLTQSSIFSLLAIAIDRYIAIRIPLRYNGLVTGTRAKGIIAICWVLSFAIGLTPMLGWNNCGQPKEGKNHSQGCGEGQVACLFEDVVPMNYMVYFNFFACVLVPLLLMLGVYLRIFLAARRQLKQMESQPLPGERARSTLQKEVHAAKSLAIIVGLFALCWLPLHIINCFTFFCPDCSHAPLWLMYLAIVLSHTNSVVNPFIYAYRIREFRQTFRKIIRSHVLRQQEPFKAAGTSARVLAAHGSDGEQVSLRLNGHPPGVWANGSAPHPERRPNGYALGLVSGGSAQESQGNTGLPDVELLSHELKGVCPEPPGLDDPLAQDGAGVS
In short: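 Membranes at 50 μg protein, incubated 3 h at 25 °C in 50 mM Tris/HCl, 10 mM MgCl2, pH 7.4 with 30 nM [3H]NECA and varied test concentrations. 100 μM R-PIA defined nonspecific binding. Bound ligand separated on glass-fiber filters and counted. Ki by Cheng-Prusoff; n = 3-6, geometric means, 95% CI.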

Adenosine receptor A3 = biological target: T3, Adenosine receptor A3 (Homo sapiens, UniProt P0DMS8); assay: Displacement of [3H]NECA from human recombinant adenosine A3 receptor expressed in CHO cells after 3 hrs; assay type: cell-based
T3 sequence (P0DMS8 whole entry): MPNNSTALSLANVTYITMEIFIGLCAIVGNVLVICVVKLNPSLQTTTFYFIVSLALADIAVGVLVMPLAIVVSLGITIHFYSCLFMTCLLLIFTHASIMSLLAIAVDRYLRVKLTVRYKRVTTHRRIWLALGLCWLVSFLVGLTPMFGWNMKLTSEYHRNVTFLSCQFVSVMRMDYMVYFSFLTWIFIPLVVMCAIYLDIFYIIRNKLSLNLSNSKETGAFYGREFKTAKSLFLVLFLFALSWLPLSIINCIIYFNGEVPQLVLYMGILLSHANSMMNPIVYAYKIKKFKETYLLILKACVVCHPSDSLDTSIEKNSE
In short: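 20 μg membrane protein in 50 mM Tris/HCl, 1 mM EDTA, 10 mM MgCl2, pH 8.25 with 10 nM [3H]NECA and test compound over a concentration range, 3 h at 25 °C. Nonspecific binding with 100 μM R-PIA. Filtration, then counting. Ki via Cheng-Prusoff; n = 3-6, geometric means with 95% CI.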

Ratio Ki (Homo sapiens) | Ratio Ki [1] | Ki (Adenosine receptor A1) | Ki (Adenosine receptor A2b) | Ki (Adenosine receptor A2a) | Ki (Adenosine receptor A3) | Structure (SMILES)
2380 | 3710 | – | – | – | – | Cn1cc2c(nc(NC(=O)Nc3ccccc3)n3nc(-c4ccco4)nc23)n1
> 47600 | > 47600 | > 100 µM | > 10 µM | > 100 µM | 2.1 nM | COc1ccc(NC(=O)Nc2nc3nn(C)cc3c3nc(-c4ccc(-c5ccccc5)cc4)nn23)cc1
> 24600 | > 24600 | > 100 µM | > 10 µM | > 100 µM | 4.06 nM | Cn1cc2c(nc(NC(=O)Nc3ccc(F)cc3)n3nc(-c4ccc(-c5ccccc5)cc4)nc23)n1
22.8 | > 329 | > 100 µM | > 10 µM | 6.93 µM | 304 nM | Cn1cc2c(nc(N)n3nc(-c4ccc(C(F)(F)F)cc4)nc23)n1
171 | 69.5 | 0.232 µM | > 30 µM | 0.571 µM | 3.34 nM | O=C(Cc1ccccc1)Nc1nc2nn(CCc3ccccc3)cc2c2nc(-c3ccc(F)cc3)nn12
200 | > 5660 | > 30 µM | > 10 µM | 1.06 µM | 5.3 nM | Cn1cc2c(nc(NC(=O)Nc3ccc(F)cc3)n3nc(-c4ccc(Cl)cc4)nc23)n1
364 | 110 | 0.932 µM | > 30 µM | 3.09 µM | – | O=C(Cc1ccccc1)Nc1nc2nn(CCc3ccccc3)cc2c2nc(-c3ccc(Cl)cc3)nn12
577 | 3250 | 5.55 µM | > 10 µM | 0.987 µM | 1.71 nM | Cn1cc2c(nc(NC(=O)Nc3ccccc3)n3nc(-c4ccc(Cl)cc4)nc23)n1
> 5090 | > 5090 | > 30 µM | > 10 µM | > 30 µM | 5.9 nM | Cn1cc2c(nc(NC(=O)Nc3ccccc3)n3nc(-c4ccc(-c5ccccc5)cc4)nc23)n1
1.33 | 2.67 | – | – | – | 45 nM | O=C(Cc1ccccc1)Nc1nc2nn(CCc3ccccc3)cc2c2nc(-c3ccco3)nn12
4310 | > 5130 | > 10 µM | > 10 µM | 8.4 µM | 1.95 nM | COc1ccc(NC(=O)Nc2nc3nn(C)cc3c3nc(-c4ccc(Br)cc4)nn23)cc1
> 15700 | 2310 | 4.42 µM | > 10 µM | > 30 µM | 1.91 nM | Cn1cc2c(nc(NC(=O)Nc3ccc(F)cc3)n3nc(-c4ccc(C(F)(F)F)cc4)nc23)n1
> 42400 | > 42400 | > 100 µM | > 10 µM | > 100 µM | 2.36 nM | COc1ccc(NC(=O)Nc2nc3nn(C)cc3c3nc(-c4ccc(C(F)(F)F)cc4)nn23)cc1
3450 | > 17400 | > 30 µM | > 10 µM | 5.93 µM | 1.72 nM | Cn1cc2c(nc(NC(=O)Nc3ccc(F)cc3)n3nc(-c4ccc(Br)cc4)nc23)n1
> 204 | > 680 | > 100 µM | > 10 µM | > 30 µM | 147 nM | Cn1cc2c(nc(N)n3nc(-c4ccc(-c5ccccc5)cc4)nc23)n1
1100 | 4880 | 6.49 µM | > 10 µM | 1.46 µM | 1.33 nM | COc1ccc(NC(=O)Nc2nc3nn(C)cc3c3nc(-c4ccc(Cl)cc4)nn23)cc1
236 | 23.1 | 0.395 µM | > 30 µM | 4.04 µM | 17.1 nM | O=C(Nc1nc2nn(CCc3ccccc3)cc2c2nc(-c3ccc(F)cc3)nn12)c1ccccc1
944 | > 4000 | > 10 µM | > 10 µM | 2.36 µM | 2.5 nM | Cn1cc2c(nc(NC(=O)Nc3ccccc3)n3nc(-c4ccc(Br)cc4)nc23)n1
– | – | > 10 µM | > 10 µM | > 10 µM | > 10000 nM | O=C(Cc1ccccc1)Nc1nc2nn(CCc3ccccc3)cc2c2nc(-c3ccc(Br)cc3)nn12
1700 | 19.4 | 0.221 µM | > 30 µM | 19.4 µM | 11.4 nM | O=C(Nc1nc2nn(CCc3ccccc3)cc2c2nc(-c3ccc(Cl)cc3)nn12)c1ccccc1
203 | 63.6 | 0.192 µM | > 30 µM | 0.614 µM | 3.02 nM | O=C(Cc1ccccc1)Nc1nc2nn(CCc3ccccc3)cc2c2nc(-c3ccccc3)nn12
10500 | 3750 | 12.9 µM | > 10 µM | 36 µM | 3.44 nM | Cn1cc2c(nc(NC(=O)Nc3ccccc3)n3nc(-c4ccc(C(F)(F)F)cc4)nc23)n1
872 | 28.8 | 0.831 µM | > 10 µM | 25.2 µM | 28.9 nM | COc1ccc(-c2nc3c4cn(CCc5ccccc5)nc4nc(NC(=O)c4ccccc4)n3n2)cc1
